Measurements collected from several papers.
Compare with care: the assays were run in different laboratories.
Nuclear receptor subfamily 4 group A member 2: Nuclear receptor subfamily 4 group A member 2 (Homo sapiens, UniProt P43354)
IRAK4: Interleukin-1 receptor-associated kinase 4 (IRAK4, Homo sapiens, UniProt Q9NWZ3)
JAK3 JH1: Tyrosine-protein kinase JAK3, JH1 (JAK3, Homo sapiens, UniProt P52333)
P2RY14: P2Y purinoceptor 14 (P2RY14, Homo sapiens, UniProt Q15391)

Compound	target	test	system	conditions	measurement	result
Cc1cc(O)c(-c2ccc([C@@H](C)CN(C)C)cc2)c2c1[nH]c(=O)c1sccc12	Microtubule-associated serine/threonine-protein kinase 4 (MAST4, Homo sapiens, UniProt O15021)	enzyme activity, inhibitor	–	0.1 µM	inhibition	2%
CCCCCCCC(=O)c1c(O)cc(O)cc1CC(=O)OCC	Nuclear receptor subfamily 4 group A member 2	thermal stability, DSF	–	100 µM	ΔTm	-3.11 °C
CNC(=O)c1ccccc1Nc1nc(Nc2ccc(CO)cc2)ncc1Cl	IRAK4	enzyme activity, inhibitor, radiometric	–	1 µM	remaining activity	1.39%
N#Cc1ccc(NC(=O)Nc2ccccc2)cc1	JAK3 JH1	cell-free assay, competition with immobilised ligand	–	25 µM	remaining binding	96%
COCCOCc1ccc(-c2cc3onc(-c4ccccc4)c3c(=O)n2C)cc1	Nuclear receptor subfamily 4 group A member 2	thermal stability, DSF	–	100 µM	ΔTm	-0.54 °C
CC(C)OC(=O)[C@H](Cc1c[nH]c2ccccc12)NC(=O)COc1ccc(F)cc1	P2RY14	cAMP, antagonist	HEK293	0.1 µM	inhibition	12.1%
COc1ccc2oc(-c3ccc4nc(N)oc4c3)c/c(=N\c3ccccc3NC(=O)CCN)c2c1	Cyclin-dependent kinase-like 1 (CDKL1, Homo sapiens, UniProt Q00532)	binding	–	1 µM	remaining binding	94%
C#Cc1cc(-c2cc(Nc3nc(N[C@@H](C)c4ccc(F)cn4)ncc3Cl)n[nH]2)ccc1C=O	Tyrosine-protein kinase JAK3 (JAK3, Homo sapiens, UniProt P52333)	enzyme activity, inhibitor	–	0.2 µM	inhibition	82.1%
CC(C)OC(=O)[C@H](Cc1c[nH]c2ccccc12)NC(=O)C1COc2ccccc2O1 (stereo partly drawn)	P2RY14	cAMP, antagonist	HEK293	0.1 µM	inhibition	9.84%
CCCCC(=O)Nc1ccc(-c2ccc3ncn(CCC)c(=O)c3c2)cn1	Ribosomal protein S6 kinase alpha-4, N-terminal kinase domain (RPS6KA4, Homo sapiens, UniProt O75676)	binding, competition with immobilised ligand	–	0.5 µM	remaining binding	89%
C[C@]1(O)CCCN(c2nc(Nc3ccc(S(=O)(=O)N[C@H]4CC[C@H](CN5CCN(c6ccc(C7CCC(=O)NC7=O)cc6F)CC5)CC4)cc3Cl)ncc2C(F)(F)F)C1 (stereo partly drawn)	Serine/threonine-protein kinase ULK1 (ULK1, Homo sapiens, UniProt O75385)	binding, competition with immobilised ligand	–	1 µM	remaining binding	32%
C#Cc1cnc(Nc2ccnc(CO)c2)nc1Nc1ccccc1S(C)(=O)=NC#N (stereo not drawn)	IRAK4	enzyme activity, inhibitor, radiometric	–	1 µM	remaining activity	1.36%
COc1cccc2c(Nc3ccc4[nH]c(C(=O)N/N=C/c5ccc(SC)cc5)cc4c3)cc(C)nc12	Nuclear receptor subfamily 4 group A member 2	thermal stability, DSF	–	100 µM	ΔTm	0.02 °C
CC(C)OC(=O)[C@H](Cc1c[nH]c2ccccc12)NC(=O)COc1ccc(Br)cc1	P2RY14	cAMP, antagonist	HEK293	0.1 µM	inhibition	38.3%
NC/C(=C\F)COc1cccc(Cn2c(=S)[nH]c(=O)c3[nH]cnc32)c1	Eosinophil peroxidase (Homo sapiens, UniProt P11678)	enzyme activity, inhibitor	–	5 µM	remaining activity	149%
O=C(O)C[C@H](O)C[C@H](O)/C=C/c1c(C2CC2)nc2ccccc2c1-c1ccc(F)cc1	Nuclear receptor subfamily 4 group A member 2	thermal stability, DSF	–	100 µM	ΔTm	-0.36 °C
C[C@H](NC(=O)C(=O)Nc1ccccc1C(C)(C)C)C(=O)N[C@@H](CC(=O)O)C(=O)COc1c(F)c(F)cc(F)c1F	Caspase-1 (CASP1, Homo sapiens, UniProt P29466)	enzyme activity, inhibitor	–	–	kinact/KI	2.42e+06 M⁻¹ s⁻¹
O=C(COc1ccc(Br)cc1)N[C@@H](Cc1c[nH]c2ccccc12)C(=O)O	P2RY14	cAMP, antagonist	HEK293	0.1 µM	inhibition	39%
COc1cccc(-c2ccc(NC(=O)C3=C(C(=O)O)CCC3)c(F)c2)c1	Nuclear receptor subfamily 4 group A member 2	thermal stability, DSF	–	100 µM	ΔTm	-1.52 °C
O=C(N[C@@H](Cc1c[nH]c2ccccc12)C(=O)O)c1cccs1	P2RY14	cAMP, antagonist	HEK293	0.1 µM	inhibition	68%
CCC(=O)NS(=O)(=O)c1ccc(-c2c(-c3ccccc3)noc2C)cc1	Nuclear receptor subfamily 4 group A member 2	thermal stability, DSF	–	100 µM	ΔTm	-1.15 °C
CCOC(=O)[C@H](Cc1c[nH]c2ccccc12)NC(=O)COc1ccc(C)cc1	P2RY14	cAMP, antagonist	HEK293	0.1 µM	inhibition	-48.9%
C1=C/COCc2cc(ccc2OCCN2CCCC2)Nc2nccc(n2)-c2cccc(c2)COC/1	JAK3 JH1	cell-free assay	–	0.1 µM	remaining signal	7.2%
O=Cc1ccc(OCC(=O)N[C@@H](Cc2c[nH]c3ccccc23)C(=O)O)cc1	P2RY14	cAMP, antagonist	HEK293	0.1 µM	inhibition	58.7%
Cc1nc2c(Cl)cccn2c1NC(=O)c1ccc(-c2ccc(N(C)C)cc2)o1	Nuclear receptor subfamily 4 group A member 2	thermal stability, DSF	–	100 µM	ΔTm	-1.88 °C
O=C(COc1ccc(C(F)(F)F)cc1)N[C@@H](Cc1c[nH]c2ccccc12)C(=O)O	P2RY14	cAMP, antagonist	HEK293	0.1 µM	inhibition	34.8%
CC[C@H](C)C(=O)O[C@H]1C[C@H](O)C=C2C=C[C@H](C)[C@H](CC[C@@H](O)C[C@@H](O)CC(=O)O)[C@H]21	Nuclear receptor subfamily 4 group A member 2	thermal stability, DSF	–	100 µM	ΔTm	-0.15 °C
